# Reference: ChEMBL document CHEMBL1687785, “ampG gene of Pseudomonas aeruginosa and its role in β-lactamase expression” (2010)
# Legend:
# [1] = target: Beta-lactamase (Pseudomonas aeruginosa (strain ATCC 15692 / PAO1 / 1C / PRS 101 / LMG12228)) (UniProt P24735); experiment: Inhibition of ampD, ampDh2, ampDh3 and ampG deficient Pseudomonas aeruginosa PAO1 AmpC assessed as nitrocefin hydrolyzed per mg of protein at 120 uM by UV spectrophotometry
# Method in brief: (§1)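 Cells cultured with or without 120 μM CCCP; crude extracts made by sonication; β-lactamase measured by UV spectrophotometry with 100 μM nitrocefin substrate at 30°C; specific activity as nmol nitrocefin hydrolyzed per min per mg protein (BCA, BSA standard); triplicate, averaged.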
# [2] = target: Beta-lactamase (Pseudomonas aeruginosa (strain ATCC 15692 / PAO1 / 1C / PRS 101 / LMG12228)) (UniProt P24735); experiment: Inhibition of ampD, ampDh2 and ampDh3 deficient Pseudomonas aeruginosa PAO1 AmpC assessed as nitrocefin hydrolyzed per mg of protein at 120 uM by UV spectrophotometry; method in brief: as §1
# [3] = target: Beta-lactamase (Pseudomonas aeruginosa (strain ATCC 15692 / PAO1 / 1C / PRS 101 / LMG12228)) (UniProt P24735); experiment: Inhibition of ampD, ampDh2, ampDh3 and ampG deficient Pseudomonas aeruginosa PAO1 AmpC harboring pZY0901 conferring resistance to gentamycin assessed as nitrocefin hydrolyzed per mg of protein at 120 uM by UV spectrophotometry; method in brief: as §1
# Beta-lactamase (Pseudomonas aeruginosa (strain ATCC 15692 / PAO1 / 1C / PRS 101 / LMG12228)), sequence (P24735 27-397 limits assumed): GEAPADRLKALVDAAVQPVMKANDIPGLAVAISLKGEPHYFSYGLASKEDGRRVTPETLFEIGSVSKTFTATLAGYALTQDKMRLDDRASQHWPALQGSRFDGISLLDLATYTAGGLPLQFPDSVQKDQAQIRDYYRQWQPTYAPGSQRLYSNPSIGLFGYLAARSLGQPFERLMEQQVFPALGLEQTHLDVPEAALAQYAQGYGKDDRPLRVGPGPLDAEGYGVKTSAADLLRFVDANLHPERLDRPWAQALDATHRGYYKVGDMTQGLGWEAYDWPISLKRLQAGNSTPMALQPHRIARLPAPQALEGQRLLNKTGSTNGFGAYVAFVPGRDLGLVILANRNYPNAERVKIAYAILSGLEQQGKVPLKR
smiles,measurement,setting,value
N#CC(C#N)=NNc1cccc(Cl)c1,Activity,[1],3 nmol/min
same,Activity,[2],1220 nmol/min
same,Activity,[3],2800 nmol/min
